Test results as given in paper PMC8264940 (ACS Omega, 2021).
Structures can show the parent of a compound that is named as a salt.

How the values were obtained:
SD rats = test: Acute toxicological study; type: in vivo, rat
ZDF rats = test: Antidiabetic study, HbA1c in ZDF rats; type: in vivo, rat; conditions: for HbA1c-lowering / antidiabetic effect (in words): repeated oral dosing BID, ZDF rats aged 11 to 13 weeks
Procedure, shortened: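 Male ZDF rats, 11 weeks old, allocated by HbA1c, fasting blood glucose and body weight. Test compound or metformin suspended in 5% gum Arabic, given orally twice daily and dosed on the latest body weight for 6 weeks. Body weight and food intake monitored. HbA1c measured by analyser, expressed as change from baseline; mean ± SE, n = 16 or 8; compared with vehicle group.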

[1] = Plasma pharmacokinetic study in SD rats; conditions: rat, in vivo
Procedure, shortened: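 Male SD rats, 6–7 weeks old; test compound given as oral suspension by body weight, two animals per compound. Tail-vein blood was collected. Plasma was mixed with 10-fold acetonitrile–methanol (1:1), centrifuged, and the supernatant analysed by LC-ESI-MS/MS (C18 column, ammonium acetate/acetonitrile gradient, negative-ion selected reaction monitoring). Plasma detection limit 0.01 μg/mL.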

[2] = system: NaCT-expressing CHO cells; test: TCA cycle activation assay; type: cell-based
Procedure, shortened: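 Stably transfected CHO-K1 cells express NaCT (pME18S, then pcDNA3.1(+) vectors); control CHO cells carry vector without the NaCT gene. Cells take up [1,5-14C]citric acid. TCA cycle activation is read as the reduction in residual intracellular radioactivity as the citrate is metabolised. Run with and without antimycin A (complex III inhibitor).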

Tissue distribution = type: in vivo, rat; conditions: 2 h after 10 mg/kg p.o., SD rats, mean of 2 animals; detection limit 0.04 μg/g
Procedure, shortened: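 Male SD rats, 6–7 weeks old, given test compound as oral suspension, two animals per compound; values are means of 2. Liver and brain homogenates and plasma were mixed with 10-fold acetonitrile–methanol (1:1), centrifuged, and supernatants analysed by LC-ESI-MS/MS in negative-ion SRM mode. Detection limits 0.01 μg/mL (plasma) and 0.04 μg/g (liver, brain).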

HepG2 cells = test: Oxygen consumption rate; type: cell-based, human; conditions: in the presence of oligomycin, P < 0.01 vs DMSO

With `N#Cc1[nH]nnc1-c1cccc(OCc2cc(C(F)(F)F)ccc2C(F)(F)F)c1` [Compound 3a, 5-{3-[2,5-Bis(trifluoromethyl)benzyloxy]phenyl}-3H-[1,2,3]triazole-4-carbonitrile] the Deaths (SD rats; 300 mg/kg single dose, after hyperthermia and hyperglycemia) was “one of three”.
For `N#Cc1[nH]nnc1-c1cccc(-c2cc(F)cc(C(F)(F)F)c2)c1` [Compound 3b, 5-(3′-Fluoro-5′-trifluoromethyl-[1,1-biphenyl]-3-yl)-3H-[1,2,3]triazole-4-carbonitrile], the “HbA1c-lowering / antidiabetic effect (in words)” value (ZDF rats) was “remarkable antidiabetic effect” and the “Doses elevating rectal temperature” value (SD rats; single dose, SD rats, 8 h after dosing) was “no elevation of rectal temperature was observed”.
In the case of `N#Cc1[nH]nnc1-c1cc(Cl)cc(/C=C/c2cccc(C(F)(F)F)c2)c1` [Compound 3c, (E)-5-(3-Chloro-5-(3-(trifluoromethyl)styryl)phenyl)-3H-1,2,3-triazole-4-carbonitrile], the “Metabolite finding in PK study” value [1] is reported as “a metabolite implying the possibility of future adverse effects was found”, the “HbA1c-lowering / antidiabetic effect (in words)” value (ZDF rats) is reported as “significant HbA1c lowering effect” and the “In vitro activity relative to compound 1” value ([2]; EC50 of the TCA activation) is reported as “one-third”.
With `N#Cc1[nH]nnc1-c1csc(-c2ccc(Cl)cc2)n1` [Compound 3d, 5-[2-(4-Chlorophenyl)-thiazol-4-yl]-3H-[1,2,3]triazole-4-carbonitrile] the “Brain distribution, concentration” value (Tissue distribution) was “indetectable” and the “HbA1c-lowering / antidiabetic effect (in words)” value (ZDF rats) was “prominent”.
For `Cc1sc(-c2ccc(C(F)(F)F)cc2)nc1-c1nn(C)nc1C#N` [Compound 4, 2-Methyl-5-{5-methyl-2-[4-(trifluoromethyl)phenyl]thiazol-4-yl}-2H-1,2,3-triazole-4-carbonitrile], the “Activation of the TCA cycle (in words)” value [2] was “did not occur”.
With `O=[N+]([O-])c1ccc(O)c([N+](=O)[O-])c1` [DNP, 2,4-dinitrophenol] the “Concentration significantly increasing OCR” value (HepG2 cells) was 40 µM.
In the case of `N#CC(C#N)=NNc1ccc(OC(F)(F)F)cc1` [FCCP, Carbonyl cyanide p-trifluoromethoxyphenylhydrazone], the “Concentration significantly increasing OCR” value (HepG2 cells) is reported as 0.25 µM.
For `CN(C)C(=N)N=C(N)N` [metformin, 1,1-Dimethyl biguanide (metformin) hydrochloride, reference compound], the “Effect on HbA1c, monotherapy (in words)” value (ZDF rats; 100 mg/kg/day alone, 6-week, ZDF rats) was “no effect”.
For `N[C@@H](CC(=O)N1CCn2c(nnc2C(F)(F)F)C1)Cc1cc(F)c(F)cc1F` [sitagliptin, Sitagliptin phosphate hydrate, reference compound], the “Reduction of HbA1c change from the vehicle value” (ZDF rats; monotherapy 10 mg/kg/day, 6-week, vehicle 2.97% points) was 11.4%.
